We go through four molecules from ChEMBL document CHEMBL4152207, “Discovery of potent and selective BRD4 inhibitors capable of blocking TLR3-induced acute airway inflammation” (Eur J Med Chem, 2018).

What is called IC50 is the concentration that inhibits the measured activity by half. As usually defined, the half-life is how long it takes for the measured level to halve. For orientation: AUC(0-t) means the area under the concentration-time curve up to a stated or last time point. As a reminder, the clearance is a measure of how efficiently the substance is removed, as volume per time. A high value points to a high capacity for elimination. For orientation: Cmax means the peak of the concentration-time curve.

Activity calls are given as the source filed them. The rule behind the calls is not given here.

In one data set the target is CREB-binding protein (Homo sapiens, UniProt Q92793). Nature of the data set: Inhibition of CBP (unknown origin) after 1 hr by TR-FRET assay. The gist of the method: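 Isolated bromodomain in a kit TR-FRET assay. Inhibitor series 0.01 nM to 100 μM, incubated 1 h at room temperature. Excitation 340 nm, emission read at 620 and 670 nm with 100 μs delay and 500 μs window. IC50 from the sigmoidal plot of the 670/620 ratio against concentration. Mean of at least two runs.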
CREB-binding protein, sequence (Q92793 whole entry): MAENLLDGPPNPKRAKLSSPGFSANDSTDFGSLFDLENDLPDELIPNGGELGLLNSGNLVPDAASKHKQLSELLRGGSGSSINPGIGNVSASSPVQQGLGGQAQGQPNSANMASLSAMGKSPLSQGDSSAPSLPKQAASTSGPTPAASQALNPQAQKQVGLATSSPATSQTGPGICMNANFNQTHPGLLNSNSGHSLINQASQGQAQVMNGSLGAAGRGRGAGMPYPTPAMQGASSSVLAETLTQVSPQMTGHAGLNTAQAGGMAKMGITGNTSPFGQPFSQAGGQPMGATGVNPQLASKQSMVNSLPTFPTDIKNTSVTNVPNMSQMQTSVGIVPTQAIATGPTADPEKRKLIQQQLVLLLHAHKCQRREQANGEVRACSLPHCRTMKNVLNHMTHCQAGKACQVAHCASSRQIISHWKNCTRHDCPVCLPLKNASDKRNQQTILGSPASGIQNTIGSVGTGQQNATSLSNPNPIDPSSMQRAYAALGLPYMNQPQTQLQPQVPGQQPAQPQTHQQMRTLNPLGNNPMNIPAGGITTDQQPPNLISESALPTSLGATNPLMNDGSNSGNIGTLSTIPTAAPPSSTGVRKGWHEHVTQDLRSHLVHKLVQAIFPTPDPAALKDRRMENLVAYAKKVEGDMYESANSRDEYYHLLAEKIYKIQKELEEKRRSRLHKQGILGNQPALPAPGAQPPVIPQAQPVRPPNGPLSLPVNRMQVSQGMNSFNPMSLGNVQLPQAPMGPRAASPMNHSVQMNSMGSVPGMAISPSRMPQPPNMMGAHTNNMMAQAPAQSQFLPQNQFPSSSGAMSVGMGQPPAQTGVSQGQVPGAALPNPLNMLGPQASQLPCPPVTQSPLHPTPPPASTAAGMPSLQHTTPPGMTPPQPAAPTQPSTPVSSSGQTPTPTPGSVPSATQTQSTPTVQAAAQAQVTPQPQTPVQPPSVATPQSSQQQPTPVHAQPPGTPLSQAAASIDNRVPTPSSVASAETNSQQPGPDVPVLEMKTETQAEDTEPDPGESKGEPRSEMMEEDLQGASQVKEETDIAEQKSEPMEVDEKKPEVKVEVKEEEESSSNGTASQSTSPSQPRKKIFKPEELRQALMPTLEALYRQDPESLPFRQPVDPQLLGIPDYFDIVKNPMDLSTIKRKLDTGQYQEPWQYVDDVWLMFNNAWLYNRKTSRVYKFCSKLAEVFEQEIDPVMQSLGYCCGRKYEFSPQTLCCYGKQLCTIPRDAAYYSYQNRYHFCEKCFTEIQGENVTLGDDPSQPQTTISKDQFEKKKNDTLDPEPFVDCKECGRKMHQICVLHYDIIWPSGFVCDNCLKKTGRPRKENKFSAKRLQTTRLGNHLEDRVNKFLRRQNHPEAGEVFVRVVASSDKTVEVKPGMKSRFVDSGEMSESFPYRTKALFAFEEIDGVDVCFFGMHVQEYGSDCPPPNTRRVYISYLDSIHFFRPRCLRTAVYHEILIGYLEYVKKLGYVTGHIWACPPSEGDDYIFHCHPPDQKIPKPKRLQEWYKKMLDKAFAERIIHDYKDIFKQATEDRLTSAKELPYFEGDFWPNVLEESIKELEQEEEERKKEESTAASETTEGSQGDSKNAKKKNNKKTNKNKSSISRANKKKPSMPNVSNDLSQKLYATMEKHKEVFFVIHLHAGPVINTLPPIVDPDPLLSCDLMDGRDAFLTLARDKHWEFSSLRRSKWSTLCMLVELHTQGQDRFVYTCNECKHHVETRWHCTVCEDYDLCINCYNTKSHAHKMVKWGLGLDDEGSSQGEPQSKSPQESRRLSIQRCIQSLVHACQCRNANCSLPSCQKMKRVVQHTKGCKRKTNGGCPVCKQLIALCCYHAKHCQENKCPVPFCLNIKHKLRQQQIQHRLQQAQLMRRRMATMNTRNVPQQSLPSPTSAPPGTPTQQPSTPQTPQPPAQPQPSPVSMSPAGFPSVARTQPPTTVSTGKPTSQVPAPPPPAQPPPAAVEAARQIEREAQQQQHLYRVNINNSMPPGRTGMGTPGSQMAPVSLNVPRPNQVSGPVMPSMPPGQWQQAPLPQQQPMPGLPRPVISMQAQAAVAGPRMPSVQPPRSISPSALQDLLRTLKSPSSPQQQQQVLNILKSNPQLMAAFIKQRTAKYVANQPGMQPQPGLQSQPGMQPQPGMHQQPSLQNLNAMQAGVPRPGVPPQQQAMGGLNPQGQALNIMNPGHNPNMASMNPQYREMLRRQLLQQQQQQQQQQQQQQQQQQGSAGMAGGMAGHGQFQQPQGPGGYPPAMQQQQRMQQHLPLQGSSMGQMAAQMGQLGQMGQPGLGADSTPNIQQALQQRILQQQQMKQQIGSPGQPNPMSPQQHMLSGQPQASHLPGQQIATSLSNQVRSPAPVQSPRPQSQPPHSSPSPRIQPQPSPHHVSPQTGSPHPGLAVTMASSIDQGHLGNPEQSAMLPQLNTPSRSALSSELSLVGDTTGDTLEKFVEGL

For data set [1], the system named is Mus musculus. Briefly: Anti-inflammatory activity in poly(I:C)-induced airway inflammation C57BL/6 mouse model assessed as reduction in neutrophils recruitment into bronchoalveolar lavage fluid at 10 mg/kg, ip administered 1 day prior to poly(I:C) stimulation and redosed on day 2 followed by poly(I:C) stimulation by trypan blue staining-based hemocytometric analysis. In kind it is functional, organism-based.

Data set [2] relates to Mus musculus. Nature of the data set: Anti-inflammatory activity in poly(I:C)-induced airway inflammation C57BL/6 mouse model assessed as reduction in mKC expression in lung at 10 mg/kg, ip administered 1 day prior to poly(I:C) stimulation and redosed on day 2 followed by poly(I:C) stimulation. It counts as functional, organism-based. The gist of the method:
(§1)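 Male C57BL/6J mice, 12 weeks old, were given 10 mg/kg i.p. one day before stimulation. The next day they got a second dose, immediately followed by intranasal poly(I:C) (300 μg in 50 μL PBS) or PBS alone. Compound was taken up in DMSO and diluted in 10% hydroxypropyl β-cyclodextrin in PBS. Mice were euthanized one day later and lung tissue was collected for cytokine expression.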

The subject of data set [3] is Mus musculus. Nature of the data set: Anti-inflammatory activity in poly(I:C)-induced airway inflammation C57BL/6 mouse model assessed as reduction in mISG54 expression in lung at 10 mg/kg, ip administered 1 day prior to poly(I:C) stimulation and redosed on day 2 followed by poly(I:C) stimulation. It counts as functional, organism-based. The essentials:
as §1

Data set [4] relates to Mus musculus. Briefly: Anti-inflammatory activity in poly(I:C)-induced airway inflammation C57BL/6 mouse model assessed as reduction in mIL6 expression in lung at 10 mg/kg, ip administered 1 day prior to poly(I:C) stimulation and redosed on day 2 followed by poly(I:C) stimulation. In kind it is functional, organism-based. The essentials: as §1
The test system of data set [5] is Mus musculus. Briefly: Anti-inflammatory activity in poly(I:C)-induced airway inflammation C57BL/6 mouse model assessed as reduction in mCIG5 expression in lung at 10 mg/kg, ip administered 1 day prior to poly(I:C) stimulation and redosed on day 2 followed by poly(I:C) stimulation. In kind it is functional, organism-based. The gist of the method:
as §1

In data set [6] the target is T1, Bromodomain-containing protein 4 (Homo sapiens, UniProt O60885). Nature of the data set: Inhibition of BRD4 in human SAE cells assessed as reduction in TLR3 agonist poly(I:C) -induced ISG54 RNA expression preincubated for 24 hrs followed by poly(I:C) addition and measured after 4 hrs by SYBR green dye-based qRT-PCR analysis. It counts as cell-based.
Data set [7] has as its target T1, Bromodomain-containing protein 4. Nature of the data set: Inhibition of BRD4 in human SAE cells assessed as reduction in TLR3 agonist poly(I:C) -induced ISG56 RNA expression preincubated for 24 hrs followed by poly(I:C) addition and measured after 4 hrs by SYBR green dye-based qRT-PCR analysis. It counts as cell-based.
The target is the same in data set [8]. Nature of the data set: Inhibition of BRD4 in human SAE cells assessed as reduction in TLR3 agonist poly(I:C) -induced IL-8 RNA expression preincubated for 24 hrs followed by poly(I:C) addition and measured after 4 hrs by SYBR green dye-based qRT-PCR analysis. In kind it is cell-based.
For data set [9] the target is unchanged. Briefly: Inhibition of BRD4 in human SAE cells assessed as reduction in TLR3 agonist poly(I:C) -induced grobeta RNA expression preincubated for 24 hrs followed by poly(I:C) addition and measured after 4 hrs by SYBR green dye-based qRT-PCR analysis. In kind it is cell-based.
Data set [10] can be described thus: Half life in rat at 10 mg/kg, iv. It counts as ADME, organism-based. The conditions noted are these: in vivo.
Data set [11] can be described thus: AUC (0 to t) in rat at 10 mg/kg, iv. The conditions noted are these: in vivo. It counts as ADME, organism-based.
The nature of data set [12]: Volume of distribution at steady state in rat at 10 mg/kg, iv. It counts as ADME, organism-based. Particulars: in vivo, read-out: Vdss.
Data set [13] in a line: Total clearance in rat at 10 mg/kg, iv. In kind it is ADME, organism-based. The conditions noted are these: in vivo.
A short description of data set [14]: Cmax in rat at 20 mg/kg, po. In kind it is ADME, organism-based. Set-up: dose 20 mg/kg, route oral. The conditions noted are these: in vivo.
A short description of data set [15]: AUC (0 to t) in rat at 20 mg/kg, po. In kind it is ADME, organism-based. Particulars: in vivo.
For data set [16], the system named is Mus musculus. Nature of the data set: Anti-inflammatory activity in poly(I:C)-induced airway inflammation C57BL/6 mouse model assessed as reduction in total cells in bronchoalveolar lavage fluid at 10 mg/kg, ip administered 1 day prior to poly(I:C) stimulation and redosed on day 2 followed by poly(I:C) stimulation by trypan blue staining-based hemocytometric analysis. In kind it is functional, organism-based.

In turn, `Cc1sc2c(c1C)C(c1ccc(Cl)cc1)=N[C@@H](CC(=O)OC(C)(C)C)c1nnc(C)n1-2` gave an IC50 at CREB-binding protein of 9.6 µM. The result with Mus musculus [1], in the data set on Mus musculus [2], in the data set with Mus musculus [3], with Mus musculus [4] and with Mus musculus [5] was inactive.
Consider `COc1cc(OC)c2c(=O)[nH]c(-c3cc(C)c(OCCO)c(C)c3)nc2c1` [APABETALONE], for which the IC50 on CREB-binding protein is over 10 µM. In addition, the outcome in the data set with Mus musculus [1], with Mus musculus [2], with Mus musculus [3], in the data set with Mus musculus [4] and in the data set on Mus musculus [5] was inactive.
With `Cc1cc(/N=N/c2ccc3c(c2)CCC(=O)N3)c(N)cc1O`, the IC50 in data set [6] is 0.49 µM; in data set [7], 0.51 µM; in [8] it was 0.53 µM; in [9] it was 0.58 µM; on CREB-binding protein, over 10 µM. In data set [10], this molecule showed a half-life of 1.2 h. Further, the AUC(0-t) in data set [11] was 14700 ng·h/mL; in [15], 450 ng·h/mL. In addition, the Vd in data set [12] amounted to 0.864 L/kg. In data set [13], this molecule had a clearance of 11.5 mL/min/kg. The peak level in [14] (Cmax) was 80 ng/mL. The result in the data set on Mus musculus [1], in the data set on Mus musculus [2], in the data set on Mus musculus [3], with Mus musculus [4], in the data set on Mus musculus [5] and in the data set with Mus musculus [16] was Active.
With `CC(C)(C)c1cc(-c2nnc(-c3cc(F)cc(Cl)c3)o2)no1`, the concentration for half-maximal inhibition (IC50) was determined as 7.9 µM in data set [6], 7.7 µM in data set [7], 4.3 µM in data set [8] and 3.9 µM in [9].
